This note sets out measurements from ChEMBL document CHEMBL4043093, “2-Oxo-3, 4-dihydropyrimido[4, 5-d]pyrimidinyl derivatives as new irreversible pan fibroblast growth factor receptor (FGFR) inhibitors” (Eur J Med Chem, 2017).

Test [1] concerns the target ALK tyrosine kinase receptor (Homo sapiens) (UniProt Q9UM73). Briefly: Inhibition of wild-type human partial length ALK (I1088 to E1409 residues) expressed in HEK293 cells assessed as residual activity at 1000 nM after 30 mins by Kinomescan method relative to control. In kind it is cell-based.
Test [2] addresses Cyclin-dependent kinase 4 (Homo sapiens) (UniProt P11802). Briefly: Inhibition of wild-type human full length CDK4 (M1 to E303 residues) expressed in HEK293 cells assessed as residual activity at 1000 nM after 30 mins by Kinomescan method relative to control. The class given is cell-based. The procedure, abridged: (§1)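 Single-point screen at a fixed 1 µM, run within a 456-kinase DiscoveRx KINOMEscan panel. Each kinase's read-out is Percent Control, i.e. signal relative to a control without compound. Hits were scored by a Percent Control < 35 cut-off, and an S(35) selectivity score was calculated across the non-mutant kinases.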

Test [3] concerns the target Membrane-associated tyrosine- and threonine-specific cdc2-inhibitory kinase (Homo sapiens) (UniProt Q99640). Briefly: Inhibition of wild-type human partial length PKMYT1 (A88 to G366 residues) expressed in Escherichia coli BL21 assessed as residual activity at 1000 nM after 30 mins by Kinomescan method relative to control.
In test [4] the target is Serine/threonine-protein kinase NLK (Homo sapiens) (UniProt Q9UBE8). Briefly: Inhibition of wild-type human full length NLK (M13 to E527 residues) expressed in Escherichia coli BL21 assessed as residual activity at 1000 nM after 30 mins by Kinomescan method relative to control. The procedure, abridged: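 Single-concentration screen at 1 µM across a 456-kinase KINOMEscan panel. The read-out is Percent Control for each kinase.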

Test [5] deals with TGF-beta receptor type-2 (Homo sapiens) (UniProt P37173). Briefly: Inhibition of wild-type human partial length TGFBR2 (I218 to K567 residues) expressed in Escherichia coli BL21 assessed as residual activity at 1000 nM after 30 mins by Kinomescan method relative to control.
For test [6], the target named is Death-associated protein kinase 3 (Homo sapiens) (UniProt O43293). Briefly: Inhibition of wild-type human partial length DAPK3 (M1 to A277 residues) expressed in Escherichia coli BL21 assessed as residual activity at 1000 nM after 30 mins by Kinomescan method relative to control.
Test [7] has as its target Tyrosine-protein kinase BTK (Homo sapiens) (UniProt Q06187). Briefly: Inhibition of wild-type human full length BTK (M1 to S659 residues) expressed in HEK293 cells assessed as residual activity at 1000 nM after 30 mins by Kinomescan method relative to control. The class given is cell-based. The procedure, abridged: as §1
Test [8] addresses Mitogen-activated protein kinase kinase kinase 10 (Homo sapiens) (UniProt Q02779). Briefly: Inhibition of wild-type human partial length MLK2 (V52 to W380 residues) expressed in Escherichia coli BL21 assessed as residual activity at 1000 nM after 30 mins by Kinomescan method relative to control.
Test [9] addresses Macrophage-stimulating protein receptor (Homo sapiens) (UniProt Q04912). Briefly: Inhibition of wild-type human partial length MST1R (I1057 to L1363 residues) expressed in Escherichia coli BL21 assessed as residual activity at 1000 nM after 30 mins by Kinomescan method relative to control.
Test [10] has as its target Citron Rho-interacting kinase (Homo sapiens) (UniProt O14578). Briefly: Inhibition of wild-type human partial length CIT (M68 to E432 residues) expressed in Escherichia coli BL21 assessed as residual activity at 1000 nM after 30 mins by Kinomescan method relative to control.
Test [11] concerns the target Mitogen-activated protein kinase kinase kinase 5 (Homo sapiens) (UniProt Q99683). Briefly: Inhibition of wild-type human partial length ASK1 (E648 to S964 residues) expressed in Escherichia coli BL21 assessed as residual activity at 1000 nM after 30 mins by Kinomescan method relative to control.
Test [12] deals with Calcium/calmodulin-dependent protein kinase type 1D (Homo sapiens) (UniProt Q8IU85). Briefly: Inhibition of wild-type human partial length CAMK1D (M1 to K299 residues) expressed in Escherichia coli BL21 assessed as residual activity at 1000 nM after 30 mins by Kinomescan method relative to control.
Test [13] addresses Tyrosine-protein kinase Fgr (Homo sapiens) (UniProt P09769). Briefly: Inhibition of wild-type human partial length FGR (L233 to T529 residues) expressed in Escherichia coli BL21 assessed as residual activity at 1000 nM after 30 mins by Kinomescan method relative to control.
In test [14] the target is Calcium/calmodulin-dependent protein kinase kinase 1 (Homo sapiens) (UniProt Q8N5S9). Briefly: Inhibition of wild-type human partial length CAMKK1 (R65 to E414 residues) expressed in Escherichia coli BL21 assessed as residual activity at 1000 nM after 30 mins by Kinomescan method relative to control.
Test [15] has as its target Serine/threonine-protein kinase 32C (Homo sapiens) (UniProt Q86UX6). Briefly: Inhibition of wild-type human partial length YANK3 (M68 to G486 residues) expressed in Escherichia coli BL21 assessed as residual activity at 1000 nM after 30 mins by Kinomescan method relative to control.
In test [16] the target is Ribosomal protein S6 kinase alpha-6 (Homo sapiens) (UniProt Q9UK32). Briefly: Inhibition of wild-type human partial length C-terminal RSK4 kinase domain 2 (I401 to Y711 residues) expressed in Escherichia coli BL21 assessed as residual activity at 1000 nM after 30 mins by Kinomescan method relative to control.
Test [17] has as its target Protein kinase C eta type (Homo sapiens) (UniProt P24723). Briefly: Inhibition of wild-type human partial length PRKCH (S324 to P683 residues) expressed in Escherichia coli BL21 assessed as residual activity at 1000 nM after 30 mins by Kinomescan method relative to control.
Test [18] concerns the target Mitogen-activated protein kinase 10 (Homo sapiens) (UniProt P53779). Briefly: Inhibition of wild-type human partial length JNK3 (V28 to Q422 residues) expressed in HEK293 cells assessed as residual activity at 1000 nM after 30 mins by Kinomescan method relative to control. In kind it is cell-based.
Test [19] has as its target Cyclin-dependent kinase 9 (Homo sapiens) (UniProt P50750). Briefly: Inhibition of wild-type human full length CDK9 (M1 to F372 residues) expressed in Escherichia coli BL21 assessed as residual activity at 1000 nM after 30 mins by Kinomescan method relative to control. The method, boiled down: as §1
In test [20] the target is Fibroblast growth factor receptor 1 (Homo sapiens, UniProt P11362). Briefly: Inhibition of human recombinant His-tagged FGFR1 cytoplasmic domain (308 to 731 residues) expressed in baculovirus using Tyr-4 peptide after 1 hr by FRET-based Z'-Lyte assay.
Test [21] has as its target Ribosomal protein S6 kinase alpha-3 (Homo sapiens) (UniProt P51812). Briefly: Inhibition of wild-type human partial length C-terminal RSK3 kinase domain 2 (V403 to K700 residues) expressed in Escherichia coli BL21 assessed as residual activity at 1000 nM after 30 mins by Kinomescan method relative to control.
For another test, the system named is NCI-H520. Briefly: Antiproliferative activity against human FGFR1-amplified NCI-H520 cells after 7 days by SRB assay. To be noted: NCI-H520, 168 h. A general note: In SRB staining, fixed cells bind dye roughly in proportion to their protein.

The IC50 is the point on the concentration scale where inhibition reaches its midpoint.

Chain of Fibroblast growth factor receptor 1 (P11362 whole entry, the tested form may be a part): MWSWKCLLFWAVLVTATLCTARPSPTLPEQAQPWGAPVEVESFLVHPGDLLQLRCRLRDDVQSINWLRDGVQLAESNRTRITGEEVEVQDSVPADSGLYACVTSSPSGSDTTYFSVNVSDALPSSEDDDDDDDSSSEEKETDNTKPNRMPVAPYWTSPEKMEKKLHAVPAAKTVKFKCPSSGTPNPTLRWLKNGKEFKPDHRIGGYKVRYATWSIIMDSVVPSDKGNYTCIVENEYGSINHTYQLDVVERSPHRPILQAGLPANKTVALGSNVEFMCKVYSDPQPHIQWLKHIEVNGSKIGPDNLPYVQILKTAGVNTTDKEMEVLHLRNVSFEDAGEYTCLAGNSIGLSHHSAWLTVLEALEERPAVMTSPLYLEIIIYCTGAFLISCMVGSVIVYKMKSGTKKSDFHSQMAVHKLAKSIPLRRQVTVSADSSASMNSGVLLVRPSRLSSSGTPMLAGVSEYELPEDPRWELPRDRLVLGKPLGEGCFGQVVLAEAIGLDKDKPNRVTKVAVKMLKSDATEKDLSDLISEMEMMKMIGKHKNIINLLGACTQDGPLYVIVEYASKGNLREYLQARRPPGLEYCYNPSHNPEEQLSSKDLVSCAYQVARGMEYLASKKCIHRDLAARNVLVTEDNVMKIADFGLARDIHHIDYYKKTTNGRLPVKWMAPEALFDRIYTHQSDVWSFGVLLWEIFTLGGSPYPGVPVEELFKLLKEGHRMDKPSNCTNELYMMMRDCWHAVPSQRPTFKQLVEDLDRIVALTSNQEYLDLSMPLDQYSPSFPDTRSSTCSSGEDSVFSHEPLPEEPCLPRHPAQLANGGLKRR
Chain of TGF-beta receptor type-2 (Homo sapiens) (P37173 whole entry, the tested form may be a part): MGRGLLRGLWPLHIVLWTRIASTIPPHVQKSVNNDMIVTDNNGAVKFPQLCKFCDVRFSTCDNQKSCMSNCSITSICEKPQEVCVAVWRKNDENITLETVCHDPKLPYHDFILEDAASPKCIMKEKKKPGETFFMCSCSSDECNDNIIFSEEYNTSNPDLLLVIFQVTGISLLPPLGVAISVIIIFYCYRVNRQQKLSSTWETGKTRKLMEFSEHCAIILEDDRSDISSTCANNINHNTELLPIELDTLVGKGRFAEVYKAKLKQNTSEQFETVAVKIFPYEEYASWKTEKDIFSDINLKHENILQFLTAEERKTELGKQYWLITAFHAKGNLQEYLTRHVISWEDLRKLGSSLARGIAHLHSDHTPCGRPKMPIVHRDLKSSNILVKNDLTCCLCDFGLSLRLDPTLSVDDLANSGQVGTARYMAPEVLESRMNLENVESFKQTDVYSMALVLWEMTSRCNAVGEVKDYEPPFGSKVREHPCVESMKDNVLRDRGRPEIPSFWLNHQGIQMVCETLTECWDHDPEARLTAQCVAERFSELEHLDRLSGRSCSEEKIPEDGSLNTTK
Chain of Serine/threonine-protein kinase 32C (Homo sapiens) (Q86UX6 whole entry, the tested form may be a part): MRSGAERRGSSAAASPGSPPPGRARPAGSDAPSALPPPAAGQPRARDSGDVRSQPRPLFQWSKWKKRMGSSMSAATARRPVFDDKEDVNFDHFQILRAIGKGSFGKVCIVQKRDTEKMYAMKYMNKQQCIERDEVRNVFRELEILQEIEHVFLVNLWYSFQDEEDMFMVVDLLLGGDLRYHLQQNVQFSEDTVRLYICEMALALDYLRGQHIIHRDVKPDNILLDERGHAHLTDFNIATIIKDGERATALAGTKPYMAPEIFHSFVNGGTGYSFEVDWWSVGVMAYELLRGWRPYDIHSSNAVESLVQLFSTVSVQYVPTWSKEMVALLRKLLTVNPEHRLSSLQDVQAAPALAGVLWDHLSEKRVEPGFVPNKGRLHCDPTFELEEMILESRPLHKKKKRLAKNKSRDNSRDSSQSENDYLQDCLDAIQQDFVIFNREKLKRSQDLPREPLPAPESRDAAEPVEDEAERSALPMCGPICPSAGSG
Chain of Macrophage-stimulating protein receptor (Homo sapiens) (Q04912 25-304 limits assumed): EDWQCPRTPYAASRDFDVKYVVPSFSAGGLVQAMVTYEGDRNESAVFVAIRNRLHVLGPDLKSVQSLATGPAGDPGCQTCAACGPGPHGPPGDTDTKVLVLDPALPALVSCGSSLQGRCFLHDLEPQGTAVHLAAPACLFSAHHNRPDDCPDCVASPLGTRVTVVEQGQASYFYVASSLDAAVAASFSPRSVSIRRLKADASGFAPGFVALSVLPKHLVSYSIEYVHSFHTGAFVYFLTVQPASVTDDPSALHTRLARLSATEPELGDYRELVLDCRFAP
Chain of Macrophage-stimulating protein receptor (Homo sapiens) (Q04912 310-1400 limits assumed): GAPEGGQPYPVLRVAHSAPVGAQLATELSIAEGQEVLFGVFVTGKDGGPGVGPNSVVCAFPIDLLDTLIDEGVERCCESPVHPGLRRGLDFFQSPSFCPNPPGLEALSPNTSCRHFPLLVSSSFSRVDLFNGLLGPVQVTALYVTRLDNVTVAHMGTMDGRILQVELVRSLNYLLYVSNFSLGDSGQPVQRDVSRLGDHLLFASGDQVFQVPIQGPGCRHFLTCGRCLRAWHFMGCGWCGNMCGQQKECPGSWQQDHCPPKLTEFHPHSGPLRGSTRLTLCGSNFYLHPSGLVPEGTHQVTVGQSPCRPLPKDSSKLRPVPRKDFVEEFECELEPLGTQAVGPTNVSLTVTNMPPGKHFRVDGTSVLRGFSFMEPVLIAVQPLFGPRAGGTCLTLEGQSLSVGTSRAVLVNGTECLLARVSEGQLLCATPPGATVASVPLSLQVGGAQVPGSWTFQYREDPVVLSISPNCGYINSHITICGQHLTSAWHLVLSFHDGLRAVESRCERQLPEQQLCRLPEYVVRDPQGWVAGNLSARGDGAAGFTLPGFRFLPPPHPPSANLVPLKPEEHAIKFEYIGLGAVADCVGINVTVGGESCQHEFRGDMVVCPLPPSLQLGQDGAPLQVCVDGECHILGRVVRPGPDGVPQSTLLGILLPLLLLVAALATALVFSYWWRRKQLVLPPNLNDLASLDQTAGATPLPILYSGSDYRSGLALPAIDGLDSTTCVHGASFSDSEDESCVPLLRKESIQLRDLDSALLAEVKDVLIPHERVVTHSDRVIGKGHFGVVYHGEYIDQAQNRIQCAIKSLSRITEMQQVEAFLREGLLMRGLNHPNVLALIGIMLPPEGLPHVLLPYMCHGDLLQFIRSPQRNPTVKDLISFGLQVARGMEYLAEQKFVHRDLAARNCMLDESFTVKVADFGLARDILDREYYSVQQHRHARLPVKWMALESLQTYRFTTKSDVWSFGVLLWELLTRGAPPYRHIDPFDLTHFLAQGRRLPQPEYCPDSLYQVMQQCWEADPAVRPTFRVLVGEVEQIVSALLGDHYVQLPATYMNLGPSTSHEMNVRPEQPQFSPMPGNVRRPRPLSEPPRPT
Chain of Calcium/calmodulin-dependent protein kinase type 1D (Homo sapiens) (Q8IU85 whole entry, looked up, the tested form may be a part): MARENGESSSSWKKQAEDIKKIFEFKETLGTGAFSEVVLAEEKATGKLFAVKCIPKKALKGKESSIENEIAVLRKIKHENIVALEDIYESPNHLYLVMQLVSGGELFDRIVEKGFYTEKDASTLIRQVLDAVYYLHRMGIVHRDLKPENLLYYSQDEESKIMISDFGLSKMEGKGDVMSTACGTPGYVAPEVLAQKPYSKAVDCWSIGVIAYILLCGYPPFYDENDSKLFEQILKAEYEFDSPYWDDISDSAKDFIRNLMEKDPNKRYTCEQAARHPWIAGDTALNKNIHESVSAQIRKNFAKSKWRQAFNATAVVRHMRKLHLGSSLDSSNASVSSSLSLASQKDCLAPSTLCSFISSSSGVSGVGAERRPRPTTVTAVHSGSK
Chain of Cyclin-dependent kinase 4 (Homo sapiens) (P11802 whole entry, the tested form may be a part): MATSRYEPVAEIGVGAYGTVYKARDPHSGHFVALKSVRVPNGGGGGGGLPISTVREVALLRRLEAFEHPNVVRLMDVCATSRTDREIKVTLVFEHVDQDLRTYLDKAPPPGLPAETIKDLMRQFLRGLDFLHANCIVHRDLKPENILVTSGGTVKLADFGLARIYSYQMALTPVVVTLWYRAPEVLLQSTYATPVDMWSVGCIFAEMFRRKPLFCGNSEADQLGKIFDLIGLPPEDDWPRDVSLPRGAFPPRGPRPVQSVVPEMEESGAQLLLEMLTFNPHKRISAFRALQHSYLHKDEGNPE
Chain of Membrane-associated tyrosine- and threonine-specific cdc2-inhibitory kinase (Homo sapiens) (Q99640 whole entry, the tested form may be a part): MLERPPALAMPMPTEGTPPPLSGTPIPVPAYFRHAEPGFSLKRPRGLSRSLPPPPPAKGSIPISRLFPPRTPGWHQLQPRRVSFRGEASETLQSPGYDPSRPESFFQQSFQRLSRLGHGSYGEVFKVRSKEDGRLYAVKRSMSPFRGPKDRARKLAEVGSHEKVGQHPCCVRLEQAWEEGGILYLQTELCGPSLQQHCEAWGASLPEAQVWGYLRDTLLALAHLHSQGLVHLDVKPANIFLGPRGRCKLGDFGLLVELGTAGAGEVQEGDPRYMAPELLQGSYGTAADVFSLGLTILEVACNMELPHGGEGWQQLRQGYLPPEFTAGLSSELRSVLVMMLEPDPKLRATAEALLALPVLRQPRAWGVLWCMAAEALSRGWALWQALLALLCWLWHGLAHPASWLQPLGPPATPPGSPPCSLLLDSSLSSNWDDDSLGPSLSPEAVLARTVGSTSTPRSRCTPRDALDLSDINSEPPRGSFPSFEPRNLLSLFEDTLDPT
Chain of Cyclin-dependent kinase 9 (Homo sapiens) (P50750 whole entry, the tested form may be a part): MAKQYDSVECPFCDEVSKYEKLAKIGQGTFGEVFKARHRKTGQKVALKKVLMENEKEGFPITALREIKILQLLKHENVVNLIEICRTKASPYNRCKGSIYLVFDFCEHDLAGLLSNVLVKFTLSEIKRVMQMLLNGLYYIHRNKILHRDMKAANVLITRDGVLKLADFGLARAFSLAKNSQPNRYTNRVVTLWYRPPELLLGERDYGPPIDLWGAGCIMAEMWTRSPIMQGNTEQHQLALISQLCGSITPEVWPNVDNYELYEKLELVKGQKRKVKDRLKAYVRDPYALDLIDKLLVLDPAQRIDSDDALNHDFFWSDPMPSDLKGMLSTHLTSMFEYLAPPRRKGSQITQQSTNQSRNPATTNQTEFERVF

As to `COc1cc(OC)c(Cl)c(N2Cc3cnc(Nc4ccc(F)cc4)nc3N(C3CCN(C(=O)/C=C/CN(C)C)CC3)C2=O)c1Cl`, the Activity in test [1] stood at 100%; in test [2], 100%; in test [3], 100%; in test [4], 98%; in [5], 91%; in test [6], 100%. Also, the Activity in [7] worked out at 99%; in test [8], 94%; in test [9] it was 95%; in [10], 99%; in test [11], 100%; in [12], 87%. For the same compound, the Activity is 19% in [13]; 93% in [14]; 90% in [15]; 94% in [16]; 91% in [17]; 100% in test [18]. Moreover, the Activity in test [19] is 97%; in test [21], 88%. Besides, the 50% inhibitory concentration (IC50) was 0.99 nM in test [20] and 8.69 nM in the test with NCI-H520.
